Experimental data published in ChEMBL document CHEMBL1649384, “Synthesis and antiproliferative activity of novel symmetrical alkylthio- and alkylseleno-imidocarbamates” (Eur J Med Chem, 2011).

Legend:
[1] = tested on: MCF7; test: Cytotoxicity against human MCF7 cells after 72 hrs by MTT assay; format: functional; conditions: MCF7, 72 h
Procedure, shortened: (§1)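 Cells seeded per well: Hep-G2 1×10⁴, HT-29 4×10³, K-562 4×10³, MCF-7 1.2×10⁴, MCF-10A 7×10³, PC-3 2×10³. MCF-10A were grown in supplemented MEBM at 37 °C, 5% CO₂. Five concentrations were tested between 0.01 and 100, with 72 h exposure. Formazan was read by A590. GI₅₀ was taken relative to untreated controls, from at least three independent experiments.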

[2] = tested on: HT-29; test: Cytotoxicity against human HT-29 cells after 72 hrs by MTT assay; format: functional; conditions: HT-29, 72 h; for CC50: read-out: LC50 (the source's name); procedure, shortened: as §1
[3] = tested on: K562; test: Cytotoxicity against human K562 cells after 72 hrs by MTT assay; format: functional; conditions: K562, 72 h; for CC50: read-out: LC50 (the source's name); procedure, shortened: as §1
[4] = tested on: HepG2; test: Cytotoxicity against human HepG2 cells after 72 hrs by MTT assay; format: functional; conditions: HepG2, 72 h; for CC50: read-out: LC50 (the source's name); procedure, shortened: as §1
[5] = tested on: PC-3; test: Cytotoxicity against human PC3 cells after 72 hrs by MTT assay; format: functional; conditions: PC-3, 72 h; for CC50: read-out: LC50 (the source's name); procedure, shortened: as §1
[6] = Cytotoxicity against human MCF10A cells after 72 hrs by MTT assay; format: cell-based, MCF-10A; conditions: for GI50 at 72 h: MCF10A cells; for LC50 / TGI: mcf-10a, 72 h; procedure, shortened: as §1
[7] = tested on: PC-3; test: Cytotoxicity against human PC3 cells after 72 hrs by CV method; format: functional; conditions: PC-3, 72 h
Procedure, shortened: (§2)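 Crystal violet check of the MTT data: eight concentrations between 0.01 and 100, with 72 h exposure. Cells were fixed in 4% formaldehyde for at least 20 min, then stained with 0.1% crystal violet for 30 min. GI₅₀ is the concentration halving growth relative to untreated controls.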

[8] = tested on: HT-29; test: Cytotoxicity against human HT-29 cells after 72 hrs by CV method; format: functional; conditions: HT-29, 72 h; procedure, shortened: as §2
[9] = tested on: MCF7; test: Induction of apoptosis in human MCF7 cells assessed as apoptotic cells at 15 uM after 48 hrs by TUNEL assay; format: functional
Procedure, shortened: (§3)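 TUNEL (Apo-Direct) on MCF-7 cells treated with compound or vehicle, with camptothecin as positive control. Cells were fixed in paraformaldehyde and then ethanol, labelled with FITC-dUTP for 1 h at 37 °C, counterstained with PI/RNase, and analysed by flow cytometry. Read-out is % apoptotic cells, mean ± SEM of three independent experiments in duplicate wells.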

[10] = tested on: MCF7; test: Induction of apoptosis in human MCF7 cells assessed as accumulation at subG1 phase at 15 uM after 24 hrs by DNA flow cytometric assay; format: functional
Procedure, shortened: (§4)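 Exponentially growing MCF-7 cells were given compound or vehicle, with camptothecin as positive control. Cells were fixed in 1% paraformaldehyde in PBS pH 7.4 on ice for 1 h, then in 70% ethanol at −20 °C for 30 min. They were stained with PI/RNase for 30 min at RT in the dark. DNA content was measured by flow cytometry as % of total cells. Mean ± SEM of three independent experiments, duplicate wells.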

[11] = tested on: MCF7; test: Induction of apoptosis in human MCF7 cells assessed as accumulation at G0/G1 phase at 15 uM after 24 hrs by DNA flow cytometric assay; format: functional; procedure, shortened: as §4
[12] = tested on: MCF7; test: Induction of apoptosis in human MCF7 cells assessed as accumulation at S phase at 15 uM after 24 hrs by DNA flow cytometric assay; format: functional; procedure, shortened: as §4
[13] = tested on: MCF7; test: Induction of apoptosis in human MCF7 cells assessed as accumulation at G2/M phase at 15 uM after 24 hrs by DNA flow cytometric assay; format: functional; procedure, shortened: as §4
[14] = tested on: MCF7; test: Induction of apoptosis in human MCF7 cells assessed as accumulation at subG1 phase at 15 uM after 48 hrs by DNA flow cytometric assay; format: functional; procedure, shortened: as §4
[15] = tested on: MCF7; test: Induction of apoptosis in human MCF7 cells assessed as accumulation at G0/G1 phase at 15 uM after 48 hrs by DNA flow cytometric assay; format: functional; procedure, shortened: as §4
[16] = tested on: MCF7; test: Induction of apoptosis in human MCF7 cells assessed as accumulation at S phase at 15 uM after 48 hrs by DNA flow cytometric assay; format: functional; procedure, shortened: as §4
[17] = tested on: MCF7; test: Induction of apoptosis in human MCF7 cells assessed as accumulation at G2/M phase at 15 uM after 48 hrs by DNA flow cytometric assay; format: functional; procedure, shortened: as §4
[18] = tested on: MCF7; test: Induction of apoptosis in human MCF7 cells assessed as apoptotic cells at 15 uM after 24 hrs by TUNEL assay; format: functional; procedure, shortened: as §3

Compound: C[Se]/C(=N\C(=O)c1cnc2ccccc2c1)NC(=O)c1cnc2ccccc2c1
- GI50 [1]: 660 nM
- LC50 [1]: 60.7 µM
- TGI [1]: 8.03 µM
- GI50 [2]: 200 nM
- TGI [2]: > 100 µM
- CC50 [2]: > 100 µM
- GI50 [3]: 3.8 µM
- TGI [3]: 29.9 µM
- CC50 [3]: 74.8 µM
- GI50 [4]: 4160 nM
- TGI [4]: 23.7 µM
- CC50 [4]: 87.8 µM
- GI50 [5]: 2330 nM
- TGI [5]: 43.6 µM
- CC50 [5]: > 100 µM
- GI50 at 72 h [6]: 20.3 µM
- LC50 [6]: 83.86 µM
- TGI [6]: 52.1 µM
- GI50 [7]: 1420 nM
- GI50 [8]: 0.46 µM
- Activity [9]: 27.19%
- Activity [10]: 10.29%
- Activity [11]: 73.06%
- Activity [12]: 8.1%
- Activity [13]: 7.21%
- Activity [14]: 11.34%
- Activity [15]: 32.87%
- Activity [16]: 32.68%
- Activity [17]: 19.97%

Compound: CC[C@@]1(O)C(=O)OCc2c1cc1n(c2=O)Cc2cc3ccccc3nc2-1 [CAMPTOTHECIN]
- GI50 [1]: 10 nM
- TGI [1]: 0.16 µM
- GI50 [2]: 50 nM
- TGI [2]: 31.6 µM
- CC50 [2]: 31.6 µM
- GI50 [3]: 0.06 µM
- TGI [3]: 50.1 µM
- CC50 [3]: > 100 µM
- GI50 [5]: 60 nM
- TGI [5]: > 100 µM
- CC50 [5]: > 100 µM
- Activity [18]: 21.25%
- Activity [9]: 71.45%
- Activity [10]: 10.92%
- Activity [11]: 65.62%
- Activity [12]: 10.4%
- Activity [13]: 11.51%
- Activity [14]: 25.73%
- Activity [15]: 41.61%
- Activity [16]: 16.91%
- Activity [17]: 15.15%

Compound: C[Se]/C(=N\C(=O)c1cccs1)NC(=O)c1cccs1
- GI50 [1]: 3.4 nM
- LC50 [1]: > 100 µM
- TGI [1]: 5.64 µM
- GI50 [2]: 0.34 nM
- TGI [2]: > 100 µM
- CC50 [2]: > 100 µM
- GI50 [3]: 6.07 µM
- TGI [3]: > 100 µM
- CC50 [3]: > 100 µM
- GI50 [4]: 630 nM
- TGI [4]: 1.5 µM
- CC50 [4]: 12.5 µM
- GI50 [5]: 1340 nM
- TGI [5]: 63 µM
- CC50 [5]: > 100 µM
- GI50 at 72 h [6]: 9.26 µM
- LC50 [6]: 73.51 µM
- TGI [6]: 41.14 µM
- GI50 [7]: 630 nM
- GI50 [8]: 9 µM
- Activity [18]: 29.35%
- Activity [9]: 71.08%
- Activity [10]: 9.31%
- Activity [11]: 45.32%
- Activity [12]: 18.3%
- Activity [13]: 23.85%
- Activity [14]: 14.14%
- Activity [15]: 35.25%
- Activity [16]: 25.21%
- Activity [17]: 22.74%
